# Source: PubChem BioAssay AID720543 (The Scripps Research Institute Molecular Screening Center, 2013)
# Out of some 370,000 compounds screened, about 2,000 (0.54%) were called active. Shown is part of a subset that was picked to be rich in actives. A number with no mark means an inactive call.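 The calls were made as follows: active = inhibition exceeding the mean over every tested compound plus 3 SD (cut at about 30% in these data); inactive = the rest.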
# Target: (Lyso)-N-acylphosphatidylethanolamine lipase (Mus musculus) (UniProt Q8VD66)
# Test: mouse ABHD4 hydrolase activity blockers – biochemical, fluorescence polarization, primary screen (AID 720543);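 also: 0% = plate median of compound wells and 100% = S159A mutant with DMSO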
# Conditions: purified mABHD4, FP-Rh probe fluorescence polarization; at 8.92 µM; hits give high values
# Summary of the method: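 Assay system: mABHD4 protein; medium: HEPES pH 7.0, NaCl, Pluronic buffer; dosing: 8.92 µM, single dose; schedule: 45 min + 60 min at 25 °C; signal: FP readout, ex 525 nm / em 598 nm; read-out: normalized percent inhibition of probe labeling; repeats: single replicate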
# Chain of (Lyso)-N-acylphosphatidylethanolamine lipase (Mus musculus) (Q8VD66 whole entry, looked up): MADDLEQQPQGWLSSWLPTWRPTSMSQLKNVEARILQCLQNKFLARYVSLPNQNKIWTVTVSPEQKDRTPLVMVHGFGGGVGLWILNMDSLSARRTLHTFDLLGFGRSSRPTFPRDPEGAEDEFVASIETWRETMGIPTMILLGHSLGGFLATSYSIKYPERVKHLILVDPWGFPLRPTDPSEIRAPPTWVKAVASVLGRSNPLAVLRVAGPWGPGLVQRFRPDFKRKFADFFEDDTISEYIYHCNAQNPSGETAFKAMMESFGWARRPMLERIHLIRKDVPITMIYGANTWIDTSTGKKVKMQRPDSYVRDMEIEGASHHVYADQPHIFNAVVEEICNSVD
row,SMILES,inhibition
1,CC(C)(C)c1ccc(S(=O)(=O)NC(=O)C2(C)CCN2C(=O)CC2CC2)cc1 (stereo not drawn),-2.61%
2,COc1ccc(Br)cc1/C=N/Nc1ccc(S(=O)(=O)Nc2ccccc2C(=O)O)cc1[N+](=O)[O-],38.4% (active)
3,CCOC(=O)C1Nc2ccc(C(F)(F)F)cc2C2C=CCC12 (stereo not drawn),41.8% (active)
4,COC(=O)C1CN(CC(C)C)CCS(=O)(=O)N1Cc1ccc(F)cc1 (stereo not drawn),0.68%
5,COC(=O)c1ccccc1-n1cc(COC(=O)NCCc2ccccc2)nn1,4.86%
6,Cc1nc2sccn2c(=O)c1S(=O)(=O)NCCc1ccccc1,0.82%
7,NC1=CC(=O)C(=O)c2cccnc21,59.2% (active)
8,Cc1c(NC(=O)C(=O)N/N=C/c2cccs2)c(=O)n(-c2ccccc2)n1C,3.46%
9,CC/C(=C(/c1ccccc1)c1ccc(OCC[N+](C)(C)C)cc1)c1ccccc1,30% (active)
10,CCOC(=O)C[C@H]1c2ccc(C(F)(F)F)cc2S(=O)(=O)N1c1ccccc1,-6.24%
11,COCc1cc(N2CCN(C(=O)OC(C)(C)C)C[C@@H]2C)ccc1N1CCN(Cc2ccccc2)[C@H](C)C1,-12.1%
12,O=C(CN1CCCCCC1)N1c2ccccc2Sc2ccc(C(F)(F)F)cc21,-5.91%
13,Cc1ccccc1N1CCN(Cc2nc(Cc3ccccc3F)no2)CC1,-7.9%
14,CC1CCN(c2ccc(C(=O)O)cc2NS(=O)(=O)c2ccc(Br)s2)CC1,40.3% (active)
15,O=C(O)C1C2CC2CN1C(=O)c1ccc(Cl)cc1Cl (stereo not drawn),0.74%
16,O=C(N1CCOCC1)N1CC[C@H]2[C@H](CCCN2Cc2ccc(F)cc2)C1,4.72%
17,CCOc1ccc(S(=O)(=O)NCCC(=O)NCC(C)(C)N2CCOCC2)cc1,4.91%
18,Cc1ccc(S/C(=N\S(=O)(=O)c2ccc(Cl)cc2)c2ccccc2)cc1,7.36%
19,COc1cccc2c1C(=O)c1c(O)c3c(c(O)c1C2=O)CC(O)(C(C)=NNC(=O)c1ccc(Cl)c(Cl)c1)CC3OC1CC(N)C(O)C(C)O1 (stereo not drawn),67.4% (active)
20,Cc1ccc(OCCOCCOc2ccc(Br)cc2/C=N\NC(=O)c2ccncc2)cc1,-84.8%
21,Cc1cc(C(=O)N/N=C/c2ccc(O)c([N+](=O)[O-])c2)c(C)n1-c1ccc(F)cc1,37.5% (active)

row,SMILES,inhibition
1,CC(C)CNC(=O)OCc1cn(Cc2ccc(F)cc2)nn1,-1.25%
2,CCOC(=O)C1=C(C)N=C2c3ccccc3C(=O)C2C1c1ccc(Br)cc1 (stereo not drawn),46.9% (active)
3,CCCC(=O)N1c2ccc(-c3csc(N)n3)cc2CC1C (stereo not drawn),6.5%
4,Nn1c(SCC(=O)N2c3ccccc3Sc3ccccc32)nnc1-c1n[nH]c2c1CCC2,-15.8%
5,Cc1ccc(-c2nc(C3CCCN(S(=O)(=O)c4ccc(Br)s4)C3)no2)cc1 (stereo not drawn),7.38%
6,O=C(NCc1ccco1)C1CCCN(S(=O)(=O)c2cccc3nonc23)C1 (stereo not drawn),5.79%
7,C/C(=N\NC(=O)CNC(=O)C(c1ccccc1)c1ccccc1)c1ccc(C)cc1,0.45%
8,C=CCNC(=S)N1CCN(CCN=Cc2c(C)[nH]n(-c3ccc([N+](=O)[O-])cc3)c2=O)CC1,-6.41%
9,Nc1[nH]c(C(=O)c2ccccc2)c(-c2ccncc2)c1C(=O)NCc1cccc2ccccc12,-0.51%
10,O=C1CC[C@@]23CCCN2C(=O)CCC[C@H]3[C@H]1Cc1ccccc1,-0.8%
11,O=C1CCC([N+](=O)[O-])C(c2ccccc2Br)N1 (stereo not drawn),-0.46%
12,Nc1[nH]c(C(=O)c2ccccc2)c(-c2ccc(Cl)cc2Cl)c1C(=O)c1ccccc1,-1.34%
13,COCc1cccc(-c2csc(C(O)c3ccc(F)cc3)n2)c1 (stereo not drawn),-6.65%
14,C/C(=N/N1CCN(Cc2cccc3ccccc23)CC1)c1cccnc1,-2.15%
15,CCOc1ccc(Br)cc1CSC(=N)N,4.65%
16,O=C(C1CCN(S(=O)(=O)c2ccc(Br)s2)CC1)N1CCN(c2ccccc2)CC1,1.42%
17,CCCCOCC1CN(CCCC)S(=O)(=O)c2c(Oc3ccc(F)cc3)cccc2O1 (stereo not drawn),4.37%
18,CN1C(=O)c2cc(NS(C)(=O)=O)ccc2OC[C@@H]2O[C@@H](CC(=O)NCc3ccc(-c4ccccc4)cc3)CC[C@H]21,3.8%
19,CC1CN(C2CCCCC2)c2nc3c(c(=O)n(C)c(=O)n3C)n2C1 (stereo not drawn),-5.35%
20,CC(C)C(=O)N1c2ccccc2NC2=C(C(=O)CCC2)C1c1ccc(N(C)C)cc1 (stereo not drawn),7.43%
21,CCOC(=O)CSc1nnc(CNC(=O)c2ccco2)n1-c1ccc(F)cc1,0.65%

row,SMILES,inhibition
1,CC1CN(C(=O)c2cccc(NS(=O)(=O)c3ccc(Br)cc3)c2)CC(C)O1 (stereo not drawn),3.29%
2,CCC(C)Cn1c(O)cc2nn(-c3nc4ccccc4s3)c(=O)c-2c1C (stereo not drawn),44.6% (active)
3,COC(=O)[C@]12C[C@H](CC(=O)NCC34CC5CC(CC(C5)C3)C4)C(=O)N(Cc3ccc(Cl)cc3Cl)C1=C[C@H](COCc1ccccc1)O[C@@H]2C,2.69%
4,Nc1ncnc2c1ncn2[C@@H]1O[C@H](CNS(=O)(=O)c2ccc(-c3ccno3)s2)[C@@H](O)[C@H]1O,-3.46%
5,CCOC(=O)[C@]12CCCC=C1N(Cc1ccc(OC)cc1)C(=O)[C@@H]2CC(=O)N1CCOCC1,5.88%
6,CN(C1CCS(=O)(=O)C1)S(=O)(=O)c1ccc2ccccc2c1 (stereo not drawn),3.99%
7,Cc1cccc(C(=O)NC(=S)N2CCN(c3ccc([N+](=O)[O-])cc3)CC2)c1,-5.02%
8,CCCCc1c(-c2ccc(Br)cc2)ncn1CCc1ccccc1OC,-0.8%
9,COc1cc(/C=C2/C(=O)NN(c3cccc(Cl)c3)C2=O)cc(Br)c1O,38.5% (active)
10,CCCC1CCC2(CCCN2CCOC(=O)NCc2ccccc2)CC1 (stereo not drawn),-7.41%
11,CC(CNc1ccc([N+](=O)[O-])c2cccnc12)Nc1c([N+](=O)[O-])cc(C(F)(F)F)cc1[N+](=O)[O-] (stereo not drawn),3.66%
12,CCC1(C)Cc2c(sc3nnn(CC(=O)Nc4ccc(Cl)cc4)c(=O)c23)CO1 (stereo not drawn),-18.9%
13,O=C(COC(=O)c1ccc(O)cc1O)c1ccc2c(c1)OCCO2,36.5% (active)
14,COc1ccccc1NC(=O)CCC(=O)OC(C)C(=O)c1ccccc1 (stereo not drawn),4.06%
15,O=C(O)c1ccc2c(c1)C(=O)N(c1ccc(/C=C/C(=O)c3ccccc3)cc1)C2=O,39.1% (active)
16,Cc1cc(NS(=O)(=O)c2ccc(NC(=O)CSc3nnc(-c4ccc(C(C)(C)C)cc4)n3Cc3ccco3)cc2)nc(C)n1,-7.09%
17,CCC(CO)Oc1cc(NC(=O)c2cccc(F)c2)c2ncn(C(C)C)c2c1 (stereo not drawn),44.4% (active)
18,COc1cc(C(=O)Nn2c(O)c(C3=c4ccccc4=NC3=O)sc2=S)ccc1O,57.7% (active)
19,CCOc1cc(C(=O)N2CCc3cc(OC)c(OC)cc3C2)ccc1OC(F)F,-1.64%
20,CC(C)C(C#CC1CC1)N(Cc1ccc2c(c1)OCO2)C(N)=NC(=O)/C=C/c1cccc(C(F)(F)F)c1 (stereo not drawn),4.25%
21,O=C1COc2ccc(C(=O)COC(=O)c3ccccc3Cl)cc2N1,-1.93%

row,SMILES,inhibition
1,CC(=O)Nc1ccc(OC[C@@H](O)CN2CCC(C(O)(c3ccccc3)c3ccccc3)CC2)cc1,-3.77%
2,Cc1cc(C)cc(NC(=O)N2CCC(N(C)CCC(C)C)CC2)c1,-1.26%
3,Cc1ccccc1CN1CCCCC(NC(=O)Nc2ccccc2F)C1=O (stereo not drawn),3.77%
4,COC(=O)C[C@@H]1CC[C@@H]2[C@H](COc3ccc(NC(=O)c4cccc(F)c4)cc3C(=O)N2C)O1,-0.54%
5,CC(C)(C)NC(=O)NC(=O)COC(=O)Cn1c(C(F)(F)F)nc2ccccc21,1.11%
6,Clc1ccc(C2=CSC3=Nc4cccc5cccc(c45)N23)cc1,38.4% (active)
7,CCN(CC)C(=O)CC[C@H]1CC[C@]2(CCCN(Cc3ccc(Cl)cc3)C2)O1,-3.65%
8,O=C(O)c1ccc(N/N=C/c2cn(-c3ccccc3)nc2-c2cccs2)cc1,34.6% (active)
9,Oc1ccc2ccccc2c1N=Nc1nccs1,61.8% (active)
10,COC(=O)C1=C(C(=O)OC)C2C=C(C(C)C)C1C(=O)C2(C)O (stereo not drawn),-1.36%
11,COc1ccc(S(=O)(=O)NC(C)c2ccccc2)cc1C(=O)N1CCCCC1 (stereo not drawn),3.07%
12,COc1ccccc1-c1sc2ccccc2c1-c1ccc(Br)nc1,-9.92%
13,Cc1ccc(Nc2ccccc2N)cc1,28.9%
14,CC(=O)OCCN1CCCC12CCC(c1ccccc1)CC2 (stereo not drawn),0.33%
15,C[C@@H](NC(=O)c1ccccc1OCC(=O)Nc1ccc(I)cc1)C(=O)N(C)Cc1ccccc1,-28.4%
16,COc1cc(/C(=C/c2ccccc2)c2ccccc2)c2c(c1)oc1ccccc12,-1.7%
17,CCOc1ccccc1NS(=O)(=O)c1c[nH]c(C(=O)OC)c1,-5.46%
18,CN(C)c1ccc(NC(=O)NC2CCCCN(Cc3ccc(Cl)cc3)C2=O)cc1 (stereo not drawn),14%
19,COc1cccc(CSc2nnc(-c3cccnc3)n2Cc2ccccc2)c1,0.82%
20,CCOC(=O)[C@]12CCCC3=C1N(CCC3)C(=O)[C@@H](CC(=O)NCC13CC4CC(CC(C4)C1)C3)C2,3.95%
